From ChEMBL document CHEMBL4251654, “Structure-based design of human immuno- and constitutive proteasomes inhibitors” (Eur J Med Chem, 2018) come the findings set out here.

Each structure is given as a SMILES string.

Sequence of Proteasome Macropain subunit (Homo sapiens) (P49721 whole entry): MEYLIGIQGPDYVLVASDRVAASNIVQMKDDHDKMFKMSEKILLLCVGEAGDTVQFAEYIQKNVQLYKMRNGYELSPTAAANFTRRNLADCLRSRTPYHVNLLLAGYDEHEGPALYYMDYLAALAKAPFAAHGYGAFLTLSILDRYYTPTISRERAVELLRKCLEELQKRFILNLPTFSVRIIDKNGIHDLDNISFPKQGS

The target in the first assay is T1, Proteasome subunit beta type-9 (Homo sapiens, UniProt P28065).
T1 sequence (P28065 whole entry): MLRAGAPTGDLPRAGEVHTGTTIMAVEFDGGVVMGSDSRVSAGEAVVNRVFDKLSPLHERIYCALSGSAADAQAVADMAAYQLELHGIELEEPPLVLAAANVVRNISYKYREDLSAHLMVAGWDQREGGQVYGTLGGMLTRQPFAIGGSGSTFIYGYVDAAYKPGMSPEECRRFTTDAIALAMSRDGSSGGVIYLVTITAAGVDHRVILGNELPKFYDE
Kind of assay: Inhibition of human 20S immunoproteasome beta-1 using Ac-PAL-AMC as substrate incubated for 15 mins measured for 45 mins by fluorescence assay. The gist of the method: (§1)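 Human 20S immunoproteasome (0.3 nM) was given 15 min with compound (0.001-50 μM) in pH 8 buffer of 20 mM Tris-HCl, 10% glycerol, 0.01% SDS, 2% DMSO. Ac-PAL-AMC at 50 μM was the substrate. Fluorescence (ex 360/em 460 nm) was followed 45 min at 37 °C relative to control.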
Broadly, the IC50 is the midpoint of a concentration-inhibition curve. The low end stands for inhibition by little substance, the high end for a need for much substance. As for `C[C@H](NC(=O)Cc1cccc(Oc2ccccc2)c1)C(=O)N[C@@H](C[C@]1(O)C(=O)Nc2ccccc21)C(=O)NCc1ccccc1`, half-maximal inhibition (IC50) required 14 µM.

Compound `C[C@H](NC(=O)[C@H](Cc1ccc(OCc2ccccc2)cc1)NC(=O)OC(C)(C)C)C(=O)N[C@@H](C[C@]1(O)C(=O)Nc2ccccc21)C(=O)NCC1CCCCC1` gave an IC50 of 4.8 µM.

The target in a further assay is T2, Proteasome subunit beta type-8 (Homo sapiens) (UniProt P28062).
T2 sequence (whole entry): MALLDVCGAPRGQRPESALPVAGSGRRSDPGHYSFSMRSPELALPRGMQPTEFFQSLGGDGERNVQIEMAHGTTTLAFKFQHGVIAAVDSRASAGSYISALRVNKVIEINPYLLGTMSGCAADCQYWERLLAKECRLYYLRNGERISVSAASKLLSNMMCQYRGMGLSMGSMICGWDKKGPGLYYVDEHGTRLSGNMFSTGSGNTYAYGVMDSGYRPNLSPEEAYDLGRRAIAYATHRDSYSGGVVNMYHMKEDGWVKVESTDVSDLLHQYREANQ
Put plainly: Inhibition of human 20S immunoproteasome beta-5 at 50 uM using Suc-LLVY-AMC as substrate incubated for 15 mins measured for 45 mins by fluorescence assay relative to control. The gist of the method:
(§2)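 Human 20S cCP or iCP (0.3 nM) was exposed to compound (0.001-50 μM) for 15 min in pH 8 buffer of 20 mM Tris-HCl, 10% glycerol, 0.01% SDS, 2% DMSO. Suc-LLVY-AMC at 20 μM followed. Fluorescence (ex 360/em 460 nm) was read 45 min at 37 °C versus untreated enzyme.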
Broadly, the inhibition is the relative decrease from the control value, in per cent. Higher therefore signals a response far below the control. Turning to `C[C@H](NC(=O)Cc1cccc(Oc2ccccc2)c1)C(=O)N[C@@H](C[C@]1(O)C(=O)Nc2ccccc21)C(=O)NCc1ccccc1`, the inhibition was greater than 85%.

Compound `C[C@H](NC(=O)[C@H](Cc1ccc(OCc2ccccc2)cc1)NC(=O)OC(C)(C)C)C(=O)N[C@@H](C[C@]1(O)C(=O)Nc2ccccc21)C(=O)NCC1CCCCC1` displayed an inhibition greater than 85%.

In another assay the target is T3, Proteasome Macropain subunit MB1 (Homo sapiens, UniProt P28074).
T3 sequence (P28074 whole entry): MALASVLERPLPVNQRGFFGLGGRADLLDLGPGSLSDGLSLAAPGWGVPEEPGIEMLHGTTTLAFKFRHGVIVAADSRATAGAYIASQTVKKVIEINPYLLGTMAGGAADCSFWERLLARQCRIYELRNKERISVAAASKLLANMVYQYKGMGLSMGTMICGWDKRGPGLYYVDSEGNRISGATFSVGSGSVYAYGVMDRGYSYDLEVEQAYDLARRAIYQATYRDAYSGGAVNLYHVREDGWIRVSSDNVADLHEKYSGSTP
Put plainly: Inhibition of human 20S constitutive proteasome beta-5 using Suc-LLVY-AMC as substrate incubated for 15 mins measured for 45 mins by fluorescence assay. The gist of the method: as §2
Consider `C[C@H](NC(=O)Cc1cccc(Oc2ccccc2)c1)C(=O)N[C@@H](C[C@]1(O)C(=O)Nc2ccccc21)C(=O)NCc1ccccc1`, for which the IC50 came out at 0.35 µM.

As for `C[C@H](NC(=O)[C@H](Cc1ccc(OCc2ccccc2)cc1)NC(=O)OC(C)(C)C)C(=O)N[C@@H](C[C@]1(O)C(=O)Nc2ccccc21)C(=O)NCC1CCCCC1`, the IC50 was 4.3 µM.

The next assay addresses T4, Proteasome subunit beta type-9 (Homo sapiens) (UniProt P28065).
T4 sequence (whole entry): T1 sequence (P28065 whole entry)
Kind of assay: Inhibition of human 20S immunoproteasome beta-1 at 50 uM using Ac-PAL-AMC as substrate incubated for 15 mins measured for 45 mins by fluorescence assay relative to control. The gist of the method:
as §1
`C[C@H](NC(=O)Cc1cccc(Oc2ccccc2)c1)C(=O)N[C@@H](C[C@]1(O)C(=O)Nc2ccccc21)C(=O)NCc1ccccc1` yielded an inhibition greater than 85%.

`C[C@H](NC(=O)[C@H](Cc1ccc(OCc2ccccc2)cc1)NC(=O)OC(C)(C)C)C(=O)N[C@@H](C[C@]1(O)C(=O)Nc2ccccc21)C(=O)NCC1CCCCC1` had an inhibition greater than 85%.

In another assay the target is T5, Proteasome component C5 (Homo sapiens) (UniProt P20618).
T5 sequence (whole entry): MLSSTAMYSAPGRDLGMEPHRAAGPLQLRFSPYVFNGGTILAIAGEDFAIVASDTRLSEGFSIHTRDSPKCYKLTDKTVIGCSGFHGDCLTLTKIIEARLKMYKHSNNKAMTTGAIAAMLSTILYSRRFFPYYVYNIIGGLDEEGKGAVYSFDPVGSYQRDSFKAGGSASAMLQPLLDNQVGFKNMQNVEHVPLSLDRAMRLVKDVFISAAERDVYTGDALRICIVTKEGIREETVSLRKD
Put plainly: Inhibition of human 20S constitutive proteasome beta-1 at 50 uM using Z-LLE-betaNA as substrate incubated for 15 mins measured for 45 mins by fluorescence assay relative to control. The gist of the method:
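Human 20S constitutive proteasome, 0.3 nM, was preincubated 15 min with compound (0.001-50 μM) in pH 8 Tris-HCl 20 mM, 10% glycerol, 0.01% SDS, 2% DMSO. Z-LLE-βNA at 50 μM was added. βNA fluorescence (ex 340/em 404 nm) was monitored 45 min at 37 °C against an untreated control.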
For the compound `C[C@H](NC(=O)Cc1cccc(Oc2ccccc2)c1)C(=O)N[C@@H](C[C@]1(O)C(=O)Nc2ccccc21)C(=O)NCc1ccccc1`, the inhibition was greater than 85%.

In turn, `C[C@H](NC(=O)[C@H](Cc1ccc(OCc2ccccc2)cc1)NC(=O)OC(C)(C)C)C(=O)N[C@@H](C[C@]1(O)C(=O)Nc2ccccc21)C(=O)NCC1CCCCC1` came in with an inhibition greater than 85%.

The target of the next assay is T6, Proteasome subunit beta type-10 (Homo sapiens, UniProt P40306).
T6 sequence (P40306 whole entry): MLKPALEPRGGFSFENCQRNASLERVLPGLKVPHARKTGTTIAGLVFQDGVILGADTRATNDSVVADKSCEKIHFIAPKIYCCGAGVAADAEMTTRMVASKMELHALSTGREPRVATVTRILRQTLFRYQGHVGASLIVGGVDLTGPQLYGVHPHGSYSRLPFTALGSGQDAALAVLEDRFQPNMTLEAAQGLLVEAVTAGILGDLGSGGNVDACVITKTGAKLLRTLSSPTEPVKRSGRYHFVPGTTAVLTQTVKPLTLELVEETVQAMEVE
Kind of assay: Inhibition of human 20S immunoproteasome beta-2 using BocLRR-AMC as substrate incubated for 15 mins measured for 45 mins by fluorescence assay.
Turning to `C[C@H](NC(=O)Cc1cccc(Oc2ccccc2)c1)C(=O)N[C@@H](C[C@]1(O)C(=O)Nc2ccccc21)C(=O)NCc1ccccc1`, the IC50 amounted to 14.3 µM.

Take `C[C@H](NC(=O)[C@H](Cc1ccc(OCc2ccccc2)cc1)NC(=O)OC(C)(C)C)C(=O)N[C@@H](C[C@]1(O)C(=O)Nc2ccccc21)C(=O)NCC1CCCCC1`: the IC50 worked out at 16 µM.

The next assay addresses Proteasome Macropain subunit (Homo sapiens) (UniProt P49721). Put plainly: Inhibition of human 20S constitutive proteasome beta-2 at 50 uM using BocLRR-AMC as substrate incubated for 15 mins measured for 45 mins by fluorescence assay relative to control. The gist of the method:
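Purified human 20S proteasome (cCP or iCP), 0.3 nM, preincubated 15 min with compound (0.001-50 μM) in pH 8 buffer of 20 mM Tris-HCl, 10% glycerol, 0.005% Triton X-100, 2% DMSO. Then Boc-LRR-AMC at 50 μM was added. AMC fluorescence (ex 360/em 460 nm) was followed 45 min at 37 °C. Activity is relative to an untreated control.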
In the case of `C[C@H](NC(=O)Cc1cccc(Oc2ccccc2)c1)C(=O)N[C@@H](C[C@]1(O)C(=O)Nc2ccccc21)C(=O)NCc1ccccc1`, the inhibition was greater than 85%.

As to `C[C@H](NC(=O)[C@H](Cc1ccc(OCc2ccccc2)cc1)NC(=O)OC(C)(C)C)C(=O)N[C@@H](C[C@]1(O)C(=O)Nc2ccccc21)C(=O)NCC1CCCCC1`, the inhibition was greater than 85%.

The target in the next assay is T7, Proteasome subunit beta type-8 (Homo sapiens, UniProt P28062).
T7 sequence (P28062 whole entry): T2 sequence (whole entry)
Kind of assay: Inhibition of human 20S immunoproteasome beta-5 using Suc-LLVY-AMC as substrate incubated for 15 mins measured for 45 mins by fluorescence assay. The gist of the method: as §2
`C[C@H](NC(=O)Cc1cccc(Oc2ccccc2)c1)C(=O)N[C@@H](C[C@]1(O)C(=O)Nc2ccccc21)C(=O)NCc1ccccc1` yielded an IC50 of 0.26 µM.

`C[C@H](NC(=O)[C@H](Cc1ccc(OCc2ccccc2)cc1)NC(=O)OC(C)(C)C)C(=O)N[C@@H](C[C@]1(O)C(=O)Nc2ccccc21)C(=O)NCC1CCCCC1`: the IC50 was 5.2 µM.

A further assay concerns the target T8, Proteasome subunit beta type-10 (Homo sapiens) (UniProt P40306).
T8 sequence (whole entry): T6 sequence (P40306 whole entry)
Kind of assay: Inhibition of human 20S immunoproteasome beta-2 at 50 uM using BocLRR-AMC as substrate incubated for 15 mins measured for 45 mins by fluorescence assay relative to control.
As to `C[C@H](NC(=O)Cc1cccc(Oc2ccccc2)c1)C(=O)N[C@@H](C[C@]1(O)C(=O)Nc2ccccc21)C(=O)NCc1ccccc1`, the inhibition was greater than 85%.

Compound `C[C@H](NC(=O)[C@H](Cc1ccc(OCc2ccccc2)cc1)NC(=O)OC(C)(C)C)C(=O)N[C@@H](C[C@]1(O)C(=O)Nc2ccccc21)C(=O)NCC1CCCCC1` had an inhibition greater than 85%.

For a further assay, the target named is T9, Proteasome Macropain subunit MB1 (Homo sapiens) (UniProt P28074).
T9 sequence (whole entry): T3 sequence (P28074 whole entry)
Kind of assay: Inhibition of human 20S constitutive proteasome beta-5 at 50 uM using Suc-LLVY-AMC as substrate incubated for 15 mins measured for 45 mins by fluorescence assay relative to control. In a few lines:
as §2
As for `C[C@H](NC(=O)Cc1cccc(Oc2ccccc2)c1)C(=O)N[C@@H](C[C@]1(O)C(=O)Nc2ccccc21)C(=O)NCc1ccccc1`, the inhibition was greater than 85%.

Take `C[C@H](NC(=O)[C@H](Cc1ccc(OCc2ccccc2)cc1)NC(=O)OC(C)(C)C)C(=O)N[C@@H](C[C@]1(O)C(=O)Nc2ccccc21)C(=O)NCC1CCCCC1`: the inhibition is greater than 85%.
